Bioassay records as filed in PubChem BioAssay.
KCNQ1 inh – human KCNQ1 channel inhibition. P51787. CHO-K1 KCNQ1, FluxOR thallium flux fluorescence; active compounds read high. B-score at 10 µM. 310,000 compounds, 1.3% hits. AID 2642;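 active means compounds whose thallium flux B-score, printed positive for inhibition, exceeds three library SD while starting fluorescence stays within three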;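 further: channel opened by potassium depolarization with thallium stimulus after 20 min compound exposure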
Target sequence (P51787 whole entry, looked up): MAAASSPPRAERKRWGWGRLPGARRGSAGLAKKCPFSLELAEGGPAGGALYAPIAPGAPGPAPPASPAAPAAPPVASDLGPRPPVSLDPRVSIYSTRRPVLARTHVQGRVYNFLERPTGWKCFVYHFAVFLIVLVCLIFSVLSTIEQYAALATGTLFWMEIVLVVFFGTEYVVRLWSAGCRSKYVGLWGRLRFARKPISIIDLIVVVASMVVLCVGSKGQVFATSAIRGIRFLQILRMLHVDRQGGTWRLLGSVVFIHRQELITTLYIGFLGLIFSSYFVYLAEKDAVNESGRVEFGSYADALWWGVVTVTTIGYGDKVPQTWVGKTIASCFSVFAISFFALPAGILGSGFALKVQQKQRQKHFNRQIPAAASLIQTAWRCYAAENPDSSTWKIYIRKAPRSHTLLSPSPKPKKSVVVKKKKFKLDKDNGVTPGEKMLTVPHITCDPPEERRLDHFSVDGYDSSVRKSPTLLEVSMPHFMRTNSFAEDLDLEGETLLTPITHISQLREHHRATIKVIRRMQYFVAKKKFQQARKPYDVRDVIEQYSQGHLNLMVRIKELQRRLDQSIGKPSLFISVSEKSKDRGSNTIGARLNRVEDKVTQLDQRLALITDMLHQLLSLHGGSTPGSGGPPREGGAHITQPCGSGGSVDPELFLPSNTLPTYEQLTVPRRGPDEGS
KCNK9 block – inhibitors of human KCNK9 two-pore domain potassium channel. HEK293 KCNK9, FluxOR thallium flux fluorescence; active compounds read low. B-score at 10 µM. 310,000 compounds, 1.2% hits;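 active means ratio B-score over 3 SD below the library mean, with starting fluorescence within 5 SD of its mean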;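 further: negative B-score means less thallium flux so channel inhibition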
hERG protect – shields human hERG channel from block by proarrhythmic agents | 310,000 compounds, 0.51% hits | Q12809 | CHO-hERG, FluxOR thallium flux, dofetilide IC70 present | AID 1511 | activation (rescue from dofetilide block), less the hit threshold, % at 10 µM;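 active means activation above the mean of controls blocked by dofetilide plus 5 SD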;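 further: thallium influx through hERG after potassium depolarization seen as dye fluorescence rise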
KCNK3 block – human KCNK3 channel inhibition, primary screen; 340,000 compounds, 0.84% hits; CHO-KCNK3 thallium flux, FluxOR fluorescence; active compounds read low; AID 602410; B-score at 10 µM;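 active means B-score under library mean minus 4 SD, starting fluorescence ratio at most library mean plus 5 SD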;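 further: more negative B-score means stronger inhibition of thallium flux through KCNK3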
Kir21 inh – blocks the mouse Kir2.1 inward-rectifier potassium channel | HEK293-Kir2.1, FluxOR thallium flux fluorescence; active compounds read low | B-score at 10 µM | 310,000 compounds, 0.85% hits | AID 1672 | P35561;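 active means fluorescence ratio B-score at or below minus 3 SD of library scores, with starting-brightness B-score within 2 SD, cut at about -4.2 in these data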;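 further: channel flux triggered by added potassium and thallium sulfate stimulus; B-score of peak minus minimum fluorescence over baseline after thallium stimulus; more negative B-score means stronger Kir2.1 block with less thallium influx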
KCNQ1 pot – potentiates or activates the human KCNQ1 potassium channel; 310,000 compounds, 0.35% hits; CHO-K1 KCNQ1, thallium flux FluxOR fluorescence; active compounds read high; P51787; B-score at 10 µM;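 active means fluorescence ratio B-score, a plate-corrected score, at least three library SD, with initial intensity B-score within 5 SD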
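Assay system: CHO-K1 cells stably expressing KCNQ1; Medium: assay buffer with matched DMSO; Also added: K+/Tl+ depolarizing stimulus; Dosing: single dose; Timing: dye 90 min, compound 20 min, room temperature; Measured by: kinetic FluxOR thallium fluorescence, 10-s 1-Hz baseline, 110-s post-stimulus read; Read-out: peak-minus-minimum fluorescence over initial fluorescence, negative-control normalized, B-scored.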
KCNK9 inh conf – confirmation of human KCNK9 potassium channel inhibitors; 4,900 compounds, 43% hits; HEK293 KCNK9 cells, FluxOR thallium flux fluorescence; inhibition, % at 10 µM; shares compounds with KCNK9 block;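 active means thallium signal inhibited by more than 5 SD of the compound-free buffer control wells, on both duplicate plates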;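 further: 0% = assay buffer control wells without compound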
Kir2-1 spec – mouse Kir2.1 off-target activity of KCNK9 modulators; shares compounds with KCNK9 block; Kir2.1 cells, FluxOR thallium flux fluorescence; inhibition, % at 10 µM; 4,900 compounds, 4% hits;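 active means thallium signal drop more than 5 SD beyond the mean of the no-compound control wells, seen in both duplicate plates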;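 further: signal is fluorescence rise after thallium addition divided by baseline fluorescence; plate controls were assay buffer only for no effect and full block by chlorpromazine control for full effect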
KCNK9 uninduced – second counter-screen for KCNK9 modulators: effect in non-induced cells; 4,900 compounds, 40% hits; inhibition, % at 10 µM; AID 492997; shares compounds with KCNK9 block; non-induced KCNK9-HEK293, FluxOR thallium flux;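 active means thallium signal drop beyond 5 SD of the untreated control mean, on both duplicate plates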;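 further: plate controls were buffer only IC0 wells for no effect and SID17386958 at its maximal inhibitory level for full effect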
KCNK3 inh conf – confirmation of human KCNK3 two-pore domain potassium channel inhibitors; shares compounds with KCNK3 block; ratio percent of control, % at 10 µM; CHO-KCNK3 thallium flux, FluxOR fluorescence; 0% buffer, 100% carvedilol maximal block; 2,400 compounds, 99% hits; AID 651638;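 active means ratio percent of control, averaged over triplicates, above buffer control mean plus 5 SD, cut at about 64% in these data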;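 further: ratio is the fluorescence rise from min to max over baseline after thallium stimulus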
KCNK3 uninduced – activity in cells without induced KCNK3 expression; shares compounds with KCNK3 block; non-induced KCNK3 parental cells, FluxOR thallium flux; active compounds read low; thallium flux ratio (lower = more inhibition) at 10 µM; 2,400 compounds, 40% hits;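 active means thallium flux ratio, averaged over three wells, more than 5 SD below the buffer control mean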;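 further: host cells are CHO cells without KCNK3 induction; ratio is peak minus trough fluorescence over baseline then normalized to buffer controls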
The depositor's hits bear a star; i = inactive; . = no result given. The list is not random: actives were taken first. Their share in the collection is about 3.8%.

SMILES | KCNQ1 inh | KCNK9 block | hERG protect | KCNK3 block | Kir21 inh | KCNQ1 pot | KCNK9 inh conf | Kir2-1 spec | KCNK9 uninduced | KCNK3 inh conf | KCNK3 uninduced
CCOC(=O)C1(CCCc2ccccc2)CCN(C(=O)Cn2nc(C)nc2C)CC1 | i | i | -9.7 | i | -0.08 | i | . | . | . | . | .
CCN(CC)CC(=O)Nc1ccc(-c2ccc(NC(=O)CN(CC)CC)c(OC)c2)cc1OC | i | i | -3.2 | i | -0.09 | i | . | . | . | . | .
O=C(NCc1cn(-c2ccccc2)nc1-c1ccc(F)cc1)c1cccc([N+](=O)[O-])c1 | i | -16.7* | -9.0 | -8.8* | 1.33 | i | 77.5%* | i | 31.0%* | 104.0* | 0.14*
NC(=O)COC(=O)c1c2c(nc3ccccc13)CCCCC2 | i | i | -3.7 | i | 1.58 | i | . | . | . | . | .
Cc1ccc(/C=C/C(=O)NCCc2cccc(Cl)c2)o1 | i | i | -1.1 | i | 0.34 | i | . | . | . | . | .
Oc1cc2c(cc1C(c1ccc(Cl)c(Cl)c1)N1CCCC1)OCO2 (centres undefined) | i | -8.7* | -19.2 | -12.4* | 0.73 | i | i | i | 41.0%* | 136.3* | 0.15*
O=S(=O)(c1ccccc1)N1N=C(c2ccc(Br)cc2)CC1c1ccco1 (centres undefined) | i | -11.1* | -7.7 | -10.1* | 1.48 | i | 38.0%* | i | 39.0%* | 102.7* | i
COc1ccc(C(=O)C2CC2c2ccc3c(c2)OCO3)cc1 (centres undefined) | i | i | -7.8 | i | -0.69 | i | i | i | 30.0%* | . | .
COc1ccc(C(C)=O)cc1COC(=O)c1cc2ccccc2cc1O | i | -14.9* | -9.3 | -13* | 2.24 | i | 31.5%* | i | 29.0%* | 109.3* | i
O=C(c1ccc(Cl)c(S(=O)(=O)N2CCCCC2)c1)N1CCCC(C(F)(F)F)C1 (centres undefined) | . | . | . | i | . | . | . | . | . | . | .
COc1ccccc1Cn1c(-c2ccccc2OC)nc2ccccc21 | i | -11.3* | -13.7 | -9.12* | 0.98 | i | 25.5%* | i | 47.5%* | 109.3* | i
CCCOc1ccc(CNC(=S)Nc2ccccc2)cc1Cl | i | i | -13.1 | i | 0.06 | i | . | . | . | . | .
O=C(CCc1nc2ccccc2c(=O)[nH]1)Nc1cc(C(F)(F)F)ccc1N1CCOCC1 | i | i | -7.0 | i | -0.5 | i | . | . | . | . | .
COC(=O)c1ccsc1NC(=O)CN1CCN(c2ccc(F)cc2)CC1 | i | -11.1* | -8.2 | i | -0.27 | i | i | i | 28.0%* | 105.0* | i
c1ccc(CN2c3ccccc3-c3nc4ccccc4n3C2c2ccccn2)cc1 (centres undefined) | i | -13.6* | -30.5 | -10.1* | -0.37 | i | 66.5%* | i | 40.5%* | 123.0* | i
COC(=O)[C@H](CCSC)NC(=O)N1CCN(c2cccc(C(F)(F)F)c2)CC1 | i | -8.77* | -8.3 | i | -1.67 | i | 57.5%* | i | i | 84.3* | i
O=C(c1ccco1)N1CCN(c2nc(C3CC3)nc3sc4c(c23)CCCC4)CC1 | i | -18.8* | -17.5 | -8.7* | 0.75 | i | 66.0%* | i | 27.5%* | 116.7* | 0.134*
CCCOc1ccc(/C=C2/C(=O)ON=C2C)cc1OCC | i | i | -2.5 | i | -0.21 | i | . | . | . | . | .
CCc1cc2c(CN(C)Cc3ccccc3F)cc(=O)oc2cc1O | i | -8.47* | -20.2 | -14.7* | -5.91* | i | 41.5%* | i | i | 113.7* | 0.159*
Cc1ccc(/C=C(\C#N)C(=O)N2CCCC2)c(C)c1 | i | i | -9.5 | i | 0.55 | i | . | . | . | . | .
COc1ccccc1C(CCN(Cc1cccs1)C(C)=O)c1ccco1 (centres undefined) | i | -9.32* | -13.5 | -13.3* | -2.28 | i | 40.0%* | i | 33.5%* | 105.3* | i
COCc1cc(CN2CCCC(C(=O)c3cccc(C(F)(F)F)c3)C2)ccc1OC (centres undefined) | i | i | -12.8 | i | -0.37 | i | i | i | i | . | .
Cc1cccc(NC(=S)N/N=C/c2cccn2Cc2ccc(F)cc2)c1 | i | -13.6* | -4.7 | -9.3* | -2.11 | i | 60.5%* | i | i | 62.7* | i
CCC(C(=O)O)n1nnc(-c2ccc(-c3ccc(OC)cc3)cc2)n1 (centres undefined) | i | i | -3.9 | i | -2.54 | i | . | . | . | . | .
Cc1c(Cl)cccc1-n1nnnc1-c1cccs1 | i | -9.28* | -10.2 | -10.6* | -0.66 | i | 44.0%* | i | 31.5%* | 107.7* | i
SMILES | KCNQ1 inh | KCNK9 block | hERG protect | KCNK3 block | Kir21 inh | KCNQ1 pot | KCNK9 inh conf | Kir2-1 spec | KCNK9 uninduced | KCNK3 inh conf | KCNK3 uninduced
CC(C)C1OC(c2cccc(NC(=O)c3cccs3)c2)OCC1(C)C (centres undefined) | i | -8.48* | -16.6 | -9.48* | 1.31 | i | 50.0%* | i | 44.0%* | 114.0* | 0.156*
OCCC1CN(C2CCC2)CCN1Cc1ccc(F)c(F)c1 (centres undefined) | i | i | -1.3 | i | -0.47 | i | . | . | . | . | .
O=C(Nc1cc(S(=O)(=O)N2CCCCC2)ccc1Cl)c1ccc(F)cc1 | . | . | . | i | . | . | . | . | . | . | .
Cc1cccc(N2CCN(Cc3nc(-c4cccc(Oc5ccccc5)c4)oc3C)CC2)n1 | i | i | -17.1 | i | 0.85 | i | i | i | i | . | .
COc1cccc(OCc2nc(-c3ccc(Br)o3)no2)c1 | i | i | -12.9 | i | -3.71 | i | i | i | i | . | .
Cc1cc(C(=O)CSc2nc3ccc(Cl)cc3[nH]2)c(C)n1Cc1ccco1 | i | i | -2.0 | -9.7* | 0.27 | i | i | i | i | 93.7* | i
COc1ccc(C)cc1S(=O)(=O)NC(C)C(=O)Nc1ccc2c(c1)OCO2 (centres undefined) | i | i | -5.9 | i | 0.98 | i | . | . | . | . | .
C=C(C(=O)Oc1c(C(C)(C)C)cccc1C(C)(C)C)c1ccccc1 | . | . | . | i | . | . | . | . | . | . | .
CCC(C(=O)Nc1ccccc1N1CCCC1)c1ccccc1 (centres undefined) | i | i | -8.7 | i | -1.81 | i | . | . | . | . | .
